From ChEMBL document CHEMBL1240480, “Design, synthesis and biological evaluation of L-dopa amide derivatives as potential prodrugs for the treatment of Parkinson's disease” (Eur J Med Chem, 2010)

Tests used:
Rattus norvegicus [1] = experiment: Antiparkinsonian activity in 6-hydroxydopamine lesioned Wistar rat assessed as area under curve measured as number of rotation per 10 mins at 20.97 mg/kg, po; type: functional
Method in brief: (§1)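 Male Wistar rats were given desipramine (25 mg/kg ip) and then a unilateral 6-OHDA injection (8 µg free base) into the left medial forebrain bundle. Lesions were confirmed ≥2 weeks later by apomorphine (0.5 mg/kg sc), accepting rats with >6 turns/min. Rats (n=4–8) received benserazide 10 mg/kg and 30 min basal recording, then drug at 63.4 µmol/kg ip or po in saline. Contraversive rotations were counted per 10 min over 240 min. AUC was calculated and expressed as % of the L-dopa effect.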

Rattus norvegicus [2] = experiment: Antiparkinsonian activity in 6-hydroxydopamine lesioned Wistar rat assessed as number of rotation per 10 mins at 20.97 mg/kg, po; type: functional
Method in brief: (§2)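 Rotometer assay in unilaterally 6-OHDA-lesioned male Wistar rats (apomorphine-confirmed, >6 turns/min). Benserazide 10 mg/kg was given, followed by compound at 63.4 µmol/kg ip or po in saline (n=4–8 per treatment). Rotations were recorded per 10 min for 240 min. Peak (maximum) rotations per 10 min were taken and expressed relative to L-dopa.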

Rattus norvegicus [3] = experiment: Antiparkinsonian activity in 6-hydroxydopamine lesioned Wistar rat assessed as duration of rotation per 10 mins at 20.97 mg/kg, po; type: functional
Method in brief: (§3)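 The 6-OHDA-lesioned male Wistar rats were apomorphine-screened (>6 turns/min) and given benserazide 10 mg/kg, then a saline-vehicle dose of 63.4 µmol/kg ip or po (n=4–8). Rotations were counted per 10 min for 4 h. Duration of activity was the time turning >10 turns per 10 min, expressed as % of the L-dopa effect.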

Rattus norvegicus [4] = experiment: Antiparkinsonian activity in 6-hydroxydopamine lesioned Wistar rat assessed as area under curve measured as number of rotation per 10 mins at 21.86 mg/kg, po; type: functional; method in brief: as §1
Rattus norvegicus [5] = experiment: Antiparkinsonian activity in 6-hydroxydopamine lesioned Wistar rat assessed as duration of rotation per 10 mins at 21.86 mg/kg, po; type: functional; method in brief: as §3
Rattus norvegicus [6] = experiment: Antiparkinsonian activity in 6-hydroxydopamine lesioned Wistar rat assessed as number of rotation per 10 mins at 21.86 mg/kg, po; type: functional
Rattus norvegicus [7] = experiment: Antiparkinsonian activity in 6-hydroxydopamine lesioned Wistar rat assessed as number of rotation per 10 mins at 22.75 mg/kg, po; type: functional
Rattus norvegicus [8] = experiment: Antiparkinsonian activity in 6-hydroxydopamine lesioned Wistar rat assessed as duration of rotation per 10 mins at 22.75 mg/kg, po; type: functional; method in brief: as §3
Rattus norvegicus [9] = experiment: Antiparkinsonian activity in 6-hydroxydopamine lesioned Wistar rat assessed as area under curve measured as number of rotation per 10 mins at 22.75 mg/kg, po; type: functional; method in brief: as §1
Rattus norvegicus [10] = experiment: Antiparkinsonian activity in 6-hydroxydopamine lesioned Wistar rat assessed as number of rotation per 10 mins at 21.81 mg/kg, po; type: functional
Rattus norvegicus [11] = experiment: Antiparkinsonian activity in 6-hydroxydopamine lesioned Wistar rat assessed as area under curve measured as number of rotation per 10 mins at 21.81 mg/kg, po; type: functional; method in brief: as §1
Rattus norvegicus [12] = experiment: Antiparkinsonian activity in 6-hydroxydopamine lesioned Wistar rat assessed as duration of rotation per 10 mins at 21.81 mg/kg, po; type: functional; method in brief: as §3
Rattus norvegicus [13] = experiment: Antiparkinsonian activity in 6-hydroxydopamine lesioned Wistar rat assessed as duration of rotation per 10 mins at 23.89 mg/kg, po; type: functional; method in brief: as §3
Rattus norvegicus [14] = experiment: Cmax in Wistar rat at 23.9 mg/kg, po assessed as L-dopa level; type: ADME, organism-based; parameters: dose 23.9 mg/kg, route oral; conditions: in vivo
Method in brief: (§4)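 Naïve male Wistar rats (250–500 g), fasted overnight, dosed orally in 0.9% saline with benserazide (10 mg/kg) at dose equivalent to 12.5 mg/kg L-dopa. Heparinised tail-vein blood at various times; plasma extracted with 20% TFA in 10 mM metabisulphite with warfarin internal standard; L-dopa quantified by LC-MS/MS (positive ESI) against plasma standard curve 0.39–50 µM.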

Rattus norvegicus [15] = experiment: Antiparkinsonian activity in 6-hydroxydopamine lesioned Wistar rat assessed as area under curve measured as number of rotation per 10 mins at 23.89 mg/kg, po; type: functional; method in brief: as §1
Rattus norvegicus [16] = experiment: Antiparkinsonian activity in 6-hydroxydopamine lesioned Wistar rat assessed as number of rotation per 10 mins at 23.89 mg/kg, po; type: functional
Rattus norvegicus [17] = experiment: AUC (0 to 4 hrs) in Wistar rat at 23.9 mg/kg, po assessed as L-dopa level; type: ADME, organism-based, Plasma; parameters: time < 4 hr, dose 23.9 mg/kg, route oral; conditions: in vivo
Method in brief: (§5)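 Naïve male Wistar rats (250–500 g), fasted overnight, dosed with compound in 0.9% saline together with benserazide (10 mg/kg), at a dose molar-equivalent to 12.5 mg/kg L-dopa. Heparinised tail-vein blood was sampled at intervals and the plasma stored at −80 °C. L-dopa was extracted with 20% TFA/10 mM metabisulphite plus warfarin internal standard and quantified by LC-MS/MS (positive ESI) against plasma standard curves.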

Rattus norvegicus [18] = experiment: Apparent half life in Wistar rat at 25.4 mg/kg, po assessed as L-dopa level; type: ADME, organism-based; parameters: dose 25.4 mg/kg, route oral; conditions: in vivo; method in brief: as §4
Rattus norvegicus [19] = experiment: AUC (0 to 4 hrs) in Wistar rat at 25.4 mg/kg, po assessed as L-dopa level; type: ADME, organism-based, Plasma; parameters: time < 4 hr, dose 25.4 mg/kg, route oral; conditions: in vivo; method in brief: as §5
Rattus norvegicus [20] = experiment: Cmax in Wistar rat at 25.4 mg/kg, po assessed as L-dopa level; type: ADME, organism-based; parameters: dose 25.4 mg/kg, route oral; conditions: in vivo; method in brief: as §4
Rattus norvegicus [21] = experiment: Antiparkinsonian activity in 6-hydroxydopamine lesioned Wistar rat assessed as duration of rotation per 10 mins at 12.5 mg/kg, po; type: functional; method in brief: as §3
Rattus norvegicus [22] = experiment: Antiparkinsonian activity in 6-hydroxydopamine lesioned Wistar rat assessed as number of rotation per 10 mins at 12.5 mg/kg, ip; type: functional; conditions: route intraperitoneal; method in brief: as §2
Rattus norvegicus [23] = experiment: Antiparkinsonian activity in 6-hydroxydopamine lesioned Wistar rat assessed as number of rotation per 10 mins at 12.5 mg/kg, po; type: functional; method in brief: as §2
Rattus norvegicus [24] = experiment: Antiparkinsonian activity in 6-hydroxydopamine lesioned Wistar rat assessed as duration of rotation per 10 mins at 12.5 mg/kg, ip; type: functional; conditions: route intraperitoneal; method in brief: as §3
Rattus norvegicus [25] = experiment: Antiparkinsonian activity in 6-hydroxydopamine lesioned Wistar rat assessed as area under curve measured as number of rotation per 10 mins at 12.5 mg/kg, ip; type: functional; conditions: route intraperitoneal; method in brief: as §1
Rattus norvegicus [26] = experiment: Antiparkinsonian activity in 6-hydroxydopamine lesioned Wistar rat assessed as area under curve measured as number of rotation per 10 mins at 12.5 mg/kg, po; type: functional; method in brief: as §1

`CNC(=O)[C@@H](N)Cc1ccc(OC(C)=O)c(OC(C)=O)c1.Cl` was tested, and the Activity (Rattus norvegicus [1]) was 26, the Activity (Rattus norvegicus [2]) was 1 and the Time (Rattus norvegicus [3]) was 0 min.

`CCNC(=O)[C@@H](N)Cc1ccc(OC(C)=O)c(OC(C)=O)c1.Cl` showed an Activity (Rattus norvegicus [4]) of 20, a Time (Rattus norvegicus [5]) of 3 min and an Activity (Rattus norvegicus [6]) of 6.

Work on `CC(=O)Oc1ccc(C[C@H](N)C(=O)NC(C)C)cc1OC(C)=O.Cl` yielded an Activity (Rattus norvegicus [7]) of 2, a Time (Rattus norvegicus [8]) of 0 min and an Activity (Rattus norvegicus [9]) of 26.

`CC(=O)Oc1ccc(C[C@H](N)C(=O)N(C)C)cc1OC(C)=O.Cl` was tested, and the Activity (Rattus norvegicus [10]) was 1, the Activity (Rattus norvegicus [11]) was 26 and the Time (Rattus norvegicus [12]) was 0 min.

Compound `CCOC(=O)Oc1ccc(C[C@H](N)C(N)=O)cc1OC(=O)OCC.Cl` has a Time (Rattus norvegicus [13]) of 153 min, a Cmax (Rattus norvegicus [14]) of 690 ng/mL and an Activity (Rattus norvegicus [15]) of 579. The Activity (Rattus norvegicus [16]) was 90 and the AUC (Rattus norvegicus [17]) was 95 µg·min/mL.

In the case of `CC(C)CC(=O)Oc1ccc(C[C@H](N)C(N)=O)cc1OC(=O)CC(C)C.Cl`, the t1/2 (Rattus norvegicus [18]) is reported as 1.3 h, the AUC (Rattus norvegicus [19]) is reported as 98 µg·min/mL and the Cmax (Rattus norvegicus [20]) is reported as 860 ng/mL.

`N[C@@H](Cc1ccc(O)c(O)c1)C(=O)O` [LEVODOPA] gave a Time (Rattus norvegicus [21]) of 119 min, an Activity (Rattus norvegicus [22]) of 104 and an Activity (Rattus norvegicus [23]) of 71. It also gave a Time (Rattus norvegicus [24]) of 160 min, an Activity (Rattus norvegicus [25]) of 1021 and an Activity (Rattus norvegicus [26]) of 522.
